Results taken from ChEMBL document CHEMBL1133696, “Development of a lead inhibitor for the A16V+S108T mutant of dihydrofolate reductase from the cycloguanil-resistant strain (T9/94) of Plasmodium falciparum” (J Med Chem, 2000).

Tests used:
[1] = system: Plasmodium falciparum; assay: Inhibition of Plasmodium falciparum T9/94 mutant; type: functional, organism-based
Method in brief: (§1)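 Parasites kept in human erythrocytes in RPMI 1640 with 25 mM HEPES pH 7.4, 0.2% NaHCO3, gentamicin and 10% human serum, at 37 °C under 3% CO2. Clones used were TM4/8.2 (wild-type DHFR) and T9/94 RC17 (A16V+S108T). Drug dilutions were made from DMSO stocks, final DMSO 0.1%, and added to a 1.5% cell suspension at 1-2% parasitemia. After 24 h, 0.25 µCi [3H]-hypoxanthine was added for a further 18-24 h, then scintillation counting. IC50 taken from a sigmoidal curve.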

[2] = molecular target: Bifunctional dihydrofolate reductase-thymidylate synthase (Plasmodium falciparum K1) (UniProt P13922); assay: Selectivity ratio of growth inhibition against Plasmodium falciparum TM4/8.2(wild-type) and T9/94(mutant); type: functional
[3] = molecular target: Bifunctional dihydrofolate reductase-thymidylate synthase (Plasmodium falciparum K1) (UniProt P13922); assay: Evaluated for activity of compound relative to Cycloguanil
[4] = system: Plasmodium falciparum; assay: (§2) Growth inhibition (IC50) against Plasmodium falciparum wild-type TM4/8.2; type: functional, organism-based; method in brief: as §1
[5] = molecular target: T1, Bifunctional dihydrofolate reductase-thymidylate synthase (Plasmodium falciparum K1, UniProt P13922, A16V/S108T); assay: Inhibition constant (Ki mut) against A16V+S108T Mutant DHFRs of Plasmodium falciparum
[6] = molecular target: Bifunctional dihydrofolate reductase-thymidylate synthase (Plasmodium falciparum K1) (UniProt P13922); assay: Evaluated for activity of relative to Cycloguanil
[7] = molecular target: Bifunctional dihydrofolate reductase-thymidylate synthase (Plasmodium falciparum K1) (UniProt P13922); assay: Ratio of inhibitory constant of mutant by wild-type DHFRs of Plasmodium falciparum
[8] = system: Plasmodium falciparum; assay: as §2; type: functional, organism-based; remark: listed apart in the source
Method in brief: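 TM4/8.2 clone (wild-type DHFR) grown in human erythrocytes, RPMI 1640 with 25 mM HEPES pH 7.4, 0.2% NaHCO3, gentamicin, 10% human serum, 37 °C, 3% CO2. Drug from DMSO (final 0.1%), 1.5% cell suspension at 1-2% parasitemia; [3H]-hypoxanthine added after 24 h, a further 18-24 h incubation. IC50 from sigmoidal incorporation-versus-concentration curve.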

[9] = molecular target: T1, Bifunctional dihydrofolate reductase-thymidylate synthase; assay: Evaluated for inhibition constant (Ki mut) against A16V+S108T Mutant dihydrofolate reductase of Plasmodium falciparum
[10] = system: Plasmodium falciparum; assay: Growth inhibition IC50 against Plasmodium falciparum mutant T9/94; type: functional, organism-based; method in brief: as §1
[11] = Selectivity ratio of growth inhibition values of wild-type (TM4/8.2) and mutant (T9/94) clones of Plasmodium falciparum
Method in brief: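 Clones TM4/8.2 (wild-type DHFR) and T9/94 RC17 (A16V+S108T) grown in human erythrocytes in RPMI 1640 with 25 mM HEPES pH 7.4 and 10% human serum, 37 °C, 3% CO2. 1.5% cell suspension at 1-2% parasitemia with drug in 0.1% DMSO final for 24 h, then [3H]-hypoxanthine 18-24 h. IC50 taken from sigmoidal curves; ratio is T9/94 IC50 over TM4 IC50.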

T1 sequence (P13922 whole entry, looked up, stated change not applied): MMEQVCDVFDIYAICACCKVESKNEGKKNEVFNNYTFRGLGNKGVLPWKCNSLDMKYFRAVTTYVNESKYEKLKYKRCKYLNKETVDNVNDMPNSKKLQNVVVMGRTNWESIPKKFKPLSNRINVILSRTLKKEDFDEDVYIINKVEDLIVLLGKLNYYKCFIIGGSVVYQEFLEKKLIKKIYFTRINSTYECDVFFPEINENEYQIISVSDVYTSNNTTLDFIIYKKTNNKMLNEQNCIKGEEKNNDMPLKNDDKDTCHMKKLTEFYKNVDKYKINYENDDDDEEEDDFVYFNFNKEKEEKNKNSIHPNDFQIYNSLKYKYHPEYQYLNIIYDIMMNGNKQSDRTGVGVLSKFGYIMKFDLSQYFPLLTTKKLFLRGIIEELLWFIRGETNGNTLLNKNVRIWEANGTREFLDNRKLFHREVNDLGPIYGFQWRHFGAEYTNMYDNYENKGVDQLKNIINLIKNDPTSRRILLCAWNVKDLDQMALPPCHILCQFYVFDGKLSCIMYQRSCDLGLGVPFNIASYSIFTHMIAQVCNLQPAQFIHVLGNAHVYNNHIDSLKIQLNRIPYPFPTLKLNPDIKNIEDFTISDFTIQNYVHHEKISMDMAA
Chain of Bifunctional dihydrofolate reductase-thymidylate synthase (Plasmodium falciparum K1) (P13922 whole entry, looked up): as the sequence (P13922 whole entry, looked up, stated change not applied) above

Structure (SMILES) | IC50 [1] | IC50 ratio [2] | Relative activity [3] | IC50 [4] | Ki [5] | Relative activity [6] | Ratio [7] | IC50 [8] | Ki [9] | IC50 [10] | IC50 ratio [11]
CC1(C)N=C(N)N=C(N)N1c1ccc(Cl)cc1 [CYCLOGUANIL] | 2430 nM | 60.8 | 1 | 40 nM | 1310 nM | 1 | 876 |  |  |  | 
CC1N=C(N)N=C(N)N1c1ccc(Cl)cc1 (stereo unspecified) | 347 nM | 1 | 0.09 |  | 127 nM | 2.7 | 31 | 348 nM |  |  | 
CC1N=C(N)N=C(N)N1c1ccc(Cl)c(Cl)c1 (stereo unspecified) | 19 nM | 0.54 | 0.014 |  | 17.8 nM | 0.9 | 12.7 | 35 nM |  |  | 
CCC1N=C(N)N=C(N)N1c1ccc(Cl)cc1 (stereo unspecified) | 486 nM | 12.2 | 0.14 |  | 189 nM | 2.4 | 52 | 40 nM |  |  | 
CC1(C)N=C(N)N=C(N)N1c1ccccc1 | 445 nM | 0.82 | 1.05 |  | 1380 nM | 13 | 69 | 546 nM |  |  | 
CC(C)(C)C1N=C(N)N=C(N)N1c1ccc(Cl)cc1 (stereo unspecified) | 2820 nM |  | 63 |  | 82700 nM |  |  | 2910 nM |  |  | 
NC1=NCN(c2ccc(Cl)cc2)C(N)=N1 | 313 nM | 0.33 | 0.5 |  |  | 16 | 26 | 952 nM | 646 nM |  | 
Cc1ccc(N2C(N)=NC(N)=NC2C(C)C)cc1 (stereo unspecified) | 3450 nM | 0.42 | 1.11 |  | 1460 nM | 111 | 8.7 | 8220 nM |  |  | 
CC(C)C1N=C(N)N=C(N)N1c1ccc(Cl)cc1 (stereo unspecified) | 2820 nM | 0.97 | 1.2 |  | 1540 nM | 40.3 | 25 | 2910 nM |  |  | 
CC1(C)N=C(N)N=C(N)N1c1ccc(Br)cc1 | 2760 nM | 89 | 1.5 |  | 1950 nM | 0.7 | 1770 | 31 nM |  |  | 
CC1N=C(N)N=C(N)N1c1cccc(Cl)c1 (stereo unspecified) | 28 nM |  |  |  |  |  |  |  |  |  | 
CC1N=C(N)N=C(N)N1c1ccc(Br)cc1 (stereo unspecified) | 277 nM | 2.1 | 0.15 |  | 202 nM | 3.8 | 35 | 132 nM |  |  | 
NC1=NC(c2ccccc2)N(c2ccc(Br)cc2)C(N)=N1 (stereo unspecified) | 180 nM | 3.86 | 0.07 |  |  | 1.9 | 31 | 47 nM | 90 nM |  | 
CCC1N=C(N)N=C(N)N1c1ccc(Br)cc1 (stereo unspecified) | 220 nM | 3.24 | 0.15 |  | 202 nM | 1.8 | 37 | 132 nM |  |  | 
CCCC1N=C(N)N=C(N)N1c1ccc(Cl)cc1 (stereo unspecified) | 365 nM | 5.62 | 0.08 |  |  | 3.1 | 23 | 65 nM | 107 nM |  | 
Cc1ccc(N2C(N)=NC(N)=NC2(C)C)cc1 | 3620 nM |  |  |  |  |  |  | 65 nM |  |  | 

Structure (SMILES) | IC50 [1] | IC50 ratio [2] | Relative activity [3] | IC50 [4] | Ki [5] | Relative activity [6] | Ratio [7] | IC50 [8] | Ki [9] | IC50 [10] | IC50 ratio [11]
CCCC1N=C(N)N=C(N)N1c1ccc(C)cc1 (stereo unspecified) | 152 nM | 0.91 | 0.14 |  | 188 nM | 9.1 | 14 | 167 nM |  |  | 
NC1=NC(c2ccccc2)N(c2ccc(Cl)c(Cl)c2)C(N)=N1 (stereo unspecified) | 29 nM |  |  |  |  |  |  | 40 nM |  |  | 
Cc1ccc(N2C(N)=NC(N)=NC2c2ccccc2)cc1 (stereo unspecified) | 39 nM | 0.29 | 0.13 |  |  | 5.1 | 22 | 136 nM | 170 nM |  | 
CCCC1N=C(N)N=C(N)N1c1ccc(Br)cc1 (stereo unspecified) | 250 nM | 3.97 | 0.1 |  |  | 1.7 | 49 | 63 nM | 127 nM |  | 
CC1(C)N=C(N)N=C(N)N1c1ccc(F)cc1 | 1000 nM | 3.4 | 1.2 |  | 1630 nM | 3 | 355 | 294 nM |  |  | 
NC1=NCN(c2ccccc2)C(N)=N1 | 356 nM | 0.03 | 0.4 |  | 585 nM | 220 | 1.8 | 11600 nM |  |  | 
NC1=NCN(c2ccc(F)cc2)C(N)=N1 | 312 nM | 0.03 | 0.4 |  | 469 nM | 180 | 1.7 | 9660 nM |  |  | 
CC(C)C1N=C(N)N=C(N)N1c1ccc(Br)cc1 (stereo unspecified) | 725 nM | 1.14 | 0.9 |  | 1200 nM | 20 | 40 | 638 nM |  |  | 
NC1=NC(c2ccccc2)N(c2ccc(Cl)cc2)C(N)=N1 (stereo unspecified) | 44 nM |  | 0.04 |  |  | 3 |  | 27 nM | 49 nM |  | 
Cc1ccc(N2C(N)=NC(N)=NC2C)cc1 (stereo unspecified) | 464 nM | 1 | 0.14 |  | 185 nM | 15 | 7.9 | 462 nM |  |  | 
NC1=NC(c2ccccc2)N(c2cccc(Cl)c2)C(N)=N1 (stereo unspecified) | 24 nM | 0.05 | 0.008 |  |  | 7.8 | 0.9 | 455 nM | 10 nM |  | 
CC1(C)N=C(N)N=C(N)N1c1cccc(Cl)c1 | 298 nM |  |  |  |  |  |  | 60 nM |  |  | 
CCC1N=C(N)N=C(N)N1c1ccc(C)cc1 (stereo unspecified) | 517 nM | 1.89 | 0.1 |  | 128 nM | 3.9 | 22 | 273 nM |  |  | 
CC1(C)N=C(N)N=C(N)N1c1ccc(Cl)c(Cl)c1 [CHLORCYCLOGUANIL] |  | 76.8 | 0.1 |  | 131 nM | 0.73 | 119 | 4 nM |  | 307 nM | 
CCCCC1N=C(N)N=C(N)N1c1ccc(Cl)cc1 (stereo unspecified) | 250 nM |  | 0.1 |  |  | 2.5 | 45 | 111 nM | 167 nM |  | 2.25
